# According to ChEMBL document CHEMBL4689842, “EUbOPEN Chemogenomics Library wave 1” (2021):
# Where “and” joins values, the source holds several entries; their conditions need not be identical. Identical values can stand only once.
# Tested on: HEK-293T
# Assay: Multiplex assay against HEK293T;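 as to Population Tubulin-Different-Phenotype (%): share of the cells with healthy nuclei that show this phenotype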
# Format: toxicity, cell-based
# Settings: human
# Outline: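 Imaging took place on a CQ1 microscope at 37°C and 5% CO2 once compound had been added to live cells stained at seeding with Hoechst33342, BioTracker Green Microtubule Cytoskeleton Dye, MitoTracker Red and Annexin V Alexa Fluor 680. CellPathfinder machine-learning gating classed cells as Hoechst high-intensity objects or normal cells, classed normal cells as having healthy, pyknosed or fragmented nuclei, and classed pyknosed cells as mitotic or apoptotic. Tubulin, mitochondrial-mass and membrane-permeability phenotypes are per cents of the healthy-nucleus cells.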
# [1] = 12 h, 1 µM, compound concentration 1 uM, replicate 1
# [2] = 12 h, 1 µM, compound concentration 1 uM, replicate 2
# [3] = 12 h, 10 µM, compound concentration 10 uM, replicate 1
# [4] = 12 h, 10 µM, compound concentration 10 uM, replicate 2
# [5] = 24 h, 1 µM, compound concentration 1 uM, replicate 1
# [6] = 24 h, 1 µM, compound concentration 1 uM, replicate 2
# [7] = 24 h, 10 µM, compound concentration 10 uM, replicate 1
# [8] = 24 h, 10 µM, compound concentration 10 uM, replicate 2
# [9] = 48 h, 1 µM, compound concentration 1 uM, replicate 1
# [10] = 48 h, 1 µM, compound concentration 1 uM, replicate 2
# [11] = 48 h, 10 µM, compound concentration 10 uM, replicate 1
# [12] = 48 h, 10 µM, compound concentration 10 uM, replicate 2
compound,measurement,setting,value
CS(=O)(=O)N1CCCC(NC(=O)[C@H](CCC2CCCCC2)NC(=O)c2ccc(CNc3ncnc4c3nnn4-c3ccccc3)cc2)C1 (some centres not stated) [SR-301],Population Apoptotic (%),[1],26% and 51% and 37%
same,Population Fragmented Nuclei (%),[1],13% and 14% and 15%
same,Population Healthy Nuclei (%),[1],22% and 17% and 20%
same,Population Hoechst High Intensity Objects (%),[1],13% and 14%
same,Population Membrane Permeable-Phenotype (%),[1],8% and 3%
same,Population Mitochondria Different-Phenotype (%),[1],85% and 84%
same,Population Mitotic Cells (%),[1],73% and 48% and 62%
same,Population Normal (%),[1],86% and 85%
same,Population Pyknosed Nuclei (%),[1],64% and 67%
same,Population Tubulin-Different-Phenotype (%),[1],46% and 57% and 55%
same,Total Cell Count,[1],584 and 339 and 397
same,Population Apoptotic (%),[2],20% and 16% and 18%
same,Population Fragmented Nuclei (%),[2],5% and 8% and 4%
same,Population Healthy Nuclei (%),[2],41% and 36% and 50%
same,Population Membrane Permeable-Phenotype (%),[2],4% and 1% and 5%
same,Population Mitochondria Different-Phenotype (%),[2],41% and 30%
same,Population Mitotic Cells (%),[2],79% and 83% and 81%
same,Population Normal (%),[2],94% and 98% and 96%
same,Population Pyknosed Nuclei (%),[2],53% and 55% and 45%
same,Population Tubulin-Different-Phenotype (%),[2],43% and 26% and 29%
same,Total Cell Count,[2],247 and 189 and 243
same,Population Apoptotic (%),[3],68% and 73%
same,Population Fragmented Nuclei (%),[3],20% and 14% and 21%
same,Population Healthy Nuclei (%),[3],6% and 12% and 9%
same,Population Hoechst High Intensity Objects (%),[3],17%
same,Population Membrane Permeable-Phenotype (%),[3],10%
same,Population Mitochondria Different-Phenotype (%),[3],76% and 85% and 86%
same,Population Mitotic Cells (%),[3],31% and 26%
same,Population Normal (%),[3],82%
same,Population Pyknosed Nuclei (%),[3],73% and 68%
same,Population Tubulin-Different-Phenotype (%),[3],71% and 66%
same,Total Cell Count,[3],404 and 541 and 467
same,Population Apoptotic (%),[4],51% and 84% and 91%
same,Population Fragmented Nuclei (%),[4],9% and 13% and 19%
same,Population Healthy Nuclei (%),[4],28% and 26% and 20%
same,Population Hoechst High Intensity Objects (%),[4],8% and 13% and 20%
same,Population Mitochondria Different-Phenotype (%),[4],43% and 78% and 82%
same,Population Normal (%),[4],92% and 86% and 79%
same,Population Pyknosed Nuclei (%),[4],61% and 60%
same,Population Tubulin-Different-Phenotype (%),[4],43% and 40% and 57%
same,Total Cell Count,[4],225 and 185 and 216
same,Population Apoptotic (%),[5],26% and 40% and 55%
same,Population Fragmented Nuclei (%),[5],18% and 19%
same,Population Healthy Nuclei (%),[5],19% and 18% and 14%
same,Population Hoechst High Intensity Objects (%),[5],19% and 18% and 16%
same,Population Membrane Permeable-Phenotype (%),[5],6% and 5% and 2%
same,Population Mitochondria Different-Phenotype (%),[5],72% and 77% and 78%
same,Population Mitotic Cells (%),[5],73% and 60% and 44%
same,Population Normal (%),[5],80% and 81% and 83%
same,Population Pyknosed Nuclei (%),[5],61% and 62% and 66%
same,Population Tubulin-Different-Phenotype (%),[5],48% and 57% and 65%
same,Total Cell Count,[5],594 and 385 and 349
same,Population Apoptotic (%),[6],29% and 24%
same,Population Fragmented Nuclei (%),[6],3% and 2% and 6%
same,Population Healthy Nuclei (%),[6],64% and 67% and 57%
same,Population Hoechst High Intensity Objects (%),[6],3% and 2%
same,Population Membrane Permeable-Phenotype (%),[6],3% and 4%
same,Population Mitochondria Different-Phenotype (%),[6],41% and 43% and 33%
same,Population Mitotic Cells (%),[6],70% and 75%
same,Population Normal (%),[6],96% and 97%
same,Population Pyknosed Nuclei (%),[6],32% and 30% and 36%
same,Population Tubulin-Different-Phenotype (%),[6],52% and 36% and 34%
same,Total Cell Count,[6],298 and 240 and 293
same,Population Apoptotic (%),[7],81% and 77% and 85%
same,Population Fragmented Nuclei (%),[7],28% and 20% and 26%
same,Population Healthy Nuclei (%),[7],3% and 5%
same,Population Hoechst High Intensity Objects (%),[7],19% and 18% and 20%
same,Population Membrane Permeable-Phenotype (%),[7],8% and 9% and 0%
same,Population Mitochondria Different-Phenotype (%),[7],58% and 77% and 81%
same,Population Mitotic Cells (%),[7],18% and 22% and 14%
same,Population Normal (%),[7],80% and 81% and 79%
same,Population Pyknosed Nuclei (%),[7],68% and 74% and 69%
same,Population Tubulin-Different-Phenotype (%),[7],33% and 54%
same,Total Cell Count,[7],495 and 531 and 410
same,Population Apoptotic (%),[8],96% and 55% and 93%
same,Population Fragmented Nuclei (%),[8],15% and 11%
same,Population Healthy Nuclei (%),[8],36% and 42% and 39%
same,Population Hoechst High Intensity Objects (%),[8],17% and 10% and 14%
same,Population Membrane Permeable-Phenotype (%),[8],7% and 5% and 11%
same,Population Mitochondria Different-Phenotype (%),[8],95% and 51% and 90%
same,Population Normal (%),[8],82% and 89% and 85%
same,Population Pyknosed Nuclei (%),[8],48% and 45%
same,Population Tubulin-Different-Phenotype (%),[8],46% and 47% and 74%
same,Total Cell Count,[8],210 and 253 and 187
same,Population Apoptotic (%),[9],23% and 35% and 54%
same,Population Fragmented Nuclei (%),[9],21% and 28% and 19%
same,Population Healthy Nuclei (%),[9],17% and 11% and 15%
same,Population Hoechst High Intensity Objects (%),[9],22% and 24%
same,Population Membrane Permeable-Phenotype (%),[9],4% and 5%
same,Population Mitochondria Different-Phenotype (%),[9],54% and 70% and 71%
same,Population Mitotic Cells (%),[9],77% and 64% and 45%
same,Population Normal (%),[9],77% and 75%
same,Population Pyknosed Nuclei (%),[9],60% and 64%
same,Population Tubulin-Different-Phenotype (%),[9],39% and 52%
same,Total Cell Count,[9],604 and 398 and 345
same,Population Apoptotic (%),[10],20% and 12%
same,Population Fragmented Nuclei (%),[10],4% and 3%
same,Population Healthy Nuclei (%),[10],82% and 80% and 81%
same,Population Hoechst High Intensity Objects (%),[10],4% and 3%
same,Population Membrane Permeable-Phenotype (%),[10],3% and 1%
same,Population Mitochondria Different-Phenotype (%),[10],17% and 20% and 18%
same,Population Mitotic Cells (%),[10],76% and 79% and 87%
same,Population Normal (%),[10],95% and 96%
same,Population Pyknosed Nuclei (%),[10],12% and 15%
same,Population Tubulin-Different-Phenotype (%),[10],41% and 35% and 33%
same,Total Cell Count,[10],527 and 453 and 385
same,Population Apoptotic (%),[11],90% and 84% and 81%
same,Population Fragmented Nuclei (%),[11],37% and 29% and 32%
same,Population Healthy Nuclei (%),[11],2% and 3%
same,Population Hoechst High Intensity Objects (%),[11],22% and 20% and 23%
same,Population Membrane Permeable-Phenotype (%),[11],14% and 11%
same,Population Mitochondria Different-Phenotype (%),[11],71% and 57% and 77%
same,Population Mitotic Cells (%),[11],9% and 15% and 18%
same,Population Normal (%),[11],77% and 79% and 76%
same,Population Pyknosed Nuclei (%),[11],60% and 67% and 64%
same,Population Tubulin-Different-Phenotype (%),[11],28% and 64% and 55%
same,Total Cell Count,[11],401 and 536 and 484
same,Population Apoptotic (%),[12],92% and 82% and 60%
same,Population Fragmented Nuclei (%),[12],15% and 17% and 12%
same,Population Healthy Nuclei (%),[12],52% and 54% and 64%
same,Population Hoechst High Intensity Objects (%),[12],16% and 12% and 11%
same,Population Membrane Permeable-Phenotype (%),[12],4% and 6%
same,Population Mitochondria Different-Phenotype (%),[12],95% and 91% and 32%
same,Population Normal (%),[12],83% and 87% and 88%
same,Population Pyknosed Nuclei (%),[12],32% and 27% and 23%
same,Population Tubulin-Different-Phenotype (%),[12],46% and 86% and 45%
same,Total Cell Count,[12],209 and 191 and 306
